Screening results: PubChem, Broad Institute
FN deposition inh: inhibitors of fibronectin matrix deposition, primary screen, AH1F cells, Alexa488-fibronectin fluorescence, plate reader; AH1F fibroblasts, overnight; inhibition, % at 12.6 µM; actives 0.086% (n = 350,000);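 active means mean inhibition across replicates of 30% or more, regardless of how many single replicates reach that level; inconclusive means mean under 30% yet at least half of replicates reach 30%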;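 further: positive control wells lacked labelled fibronectin entirely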
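Test system: AH1F fibroblast monolayer depositing Alexa488-labelled fibronectin into matrix. Input: 10000 cells per well. Technique: fluorescence, ex 485 nm, em 525 nm. Buffer or medium: DMEM plus 2% serum, read in PBS. Timing: 1 h cell adhesion before compound, then overnight fibronectin incubation. Compound: single dose, pinned. Read-out basis: inhibition from reduced deposited-fibronectin fluorescence.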
aSyn UTR inh: MLPCN primary screen, SNCA 5' untranslated region. alpha-synuclein 5'UTR reporter, inhibitor activity. inhibition, % (tested at 7.5 µM). actives 0.82% (n = 300,000). AID 1813, 2009; in the data active means inhibition above about 60%; inconclusive means no clear call, values can overlap the other calls;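 further: H4 neuroglioblastoma cells stably carrying SNCA 5'UTR luciferase fusion; 0% = DMSO wells and 100% = positive control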
PAX8 inh HTS: inhibitors of PAX8-driven TPO luciferase reporter, primary screen, RMG-I cells, single concentration; SteadyGlo, 24 h; inhibition, % at 12.6 µM; actives 1.2% (n = 360,000);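 active means mean replicate inhibition at least 60% with every replicate also reaching 60%; inconclusive means only one of the two criteria is met; inactive means mean below 60% and not all replicates reaching 60%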;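 further: luciferase light reporting Pax8 driven TPO promoter activity; plate controls were median of neutral control wells for no effect and mitoxantrone controls for full effect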
EBV LMP1 NFkB: EBV LMP1-driven NF-kappaB luciferase reporter inhibitors, primary screen, cell-based, luminescence, single point. LMP1-induced NF-kappaB luciferase reporter cells. inhibition, % at 12.5 µM. actives 0.69% (n = 350,000). AID 504558, 2011; in the data active means inhibition above about 41%; inconclusive means no clear call, values can overlap the other calls;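 further: 0% = neutral control wells and 100% = reference inhibitor control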
Shn3 inh set2: reduction of Shn3 3'UTR firefly luciferase signal, primary screen, Schnurri-3 inhibitor project, cell-based, Clone20 osteoblasts, set 2. Clone20 osteoblast Shn3 3'UTR firefly luciferase, 24 h. AID 588674, 2011. inhibition, % at 12.5 µM. actives 0.52% (n = 360,000);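 active means mean inhibition of at least 75% with every replicate also reaching 75%; inconclusive means mean inhibition at least 75% but some replicate below; inactive means mean inhibition below 75%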;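 further: 0% = median of neutral control wells and 100% = pilot-screen positive control compound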
EWS-Fli inh: EWS/Fli-driven NR0B1 reporter inhibitors, primary screen, A673 cells, NR0B1 luciferase, luminescence, MLPCN library. viability-normalised. inhibition, % at 12.6 µM. actives 0.67% (n = 350,000). AID 651661, 2012;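 active means mean inhibition of at least 50% after viability correction, with every replicate also passing that limit; inconclusive means mean reaches 50% but only one of two replicates passes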;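 further: firefly luciferase signal divided by Alamar Blue viability fluorescence both relative to DMSO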
Numbers without * were called inactive; ? = inconclusive; nt = not tested or not shown; ! = repeats disagree. A selection: hits, their analogues and other compounds. The true share with any hit is near 2.1%.

SMILES	FN deposition inh	aSyn UTR inh	PAX8 inh HTS	EBV LMP1 NFkB	Shn3 inh set2	EWS-Fli inh
CC1=CC(C)(C)N(C(=O)CCl)c2cc(C)ccc21	-2	-9	18	0	19	68*
CC1(C(=O)NCc2cccs2)Cc2c(-c3cccc(C(F)(F)F)c3)ccnc2O1 (stereo unspecified)	9	nt	37	nt	39	55*
C=C1C2(C(=O)Nc3ccc(SC(F)F)cc3)CCC(C2)C1(C)C (stereo unspecified)	-7	12	98*	5	-4	1
O=[N+]([O-])c1ccccc1-c1ccc(/C=N/n2cnnc2)o1	nt	-35	nt	9	14	nt
O=S(=O)(c1ccccc1F)N1CC[C@@H]2[C@H](CO)Nc3ccc(C4=CCCCC4)cc3[C@@H]21	-3	nt	89*	nt	nt	-4
COc1ccc(NC(=O)c2cccc(S(=O)(=O)N3CCOCC3)c2)cc1	-2	-34	-32	-15	-16	-5
CCCCN1/C(=C/c2cccc[n+]2C)Sc2cc(NC(C)=O)ccc21	-2	-5	13	0	6	12
O=C(CCNS(=O)(=O)c1cccc2nsnc12)NC1CCCc2ccccc21 (stereo unspecified)	1	14	2	1	-5	nt
Cc1ccc(COc2ccccc2-c2cc(C(=O)N/N=C/c3cccnc3)[nH]n2)cc1	10	-77	17	20	-3	58*
O=C(COc1c(Br)cc(Br)c2cccnc12)N1CCCCC1	-6	-23	27	-2	-1	-30
CNC(=O)c1nnsc1S(=O)c1ccc(Cl)cc1 (stereo unspecified)	nt	-49	56	8	97*	-11
CC(C)C[C@H](NC(=O)c1[nH]cnc1C(=O)N[C@@H](Cc1ccccc1)C(=O)OC(C)(C)C)C(=O)OC(C)(C)C	-10	35	68*	-12	-11	11
CNC[C@@H]1Oc2c(NC(=O)Nc3ccc(OC)cc3)cccc2C(=O)N([C@@H](C)CO)C[C@H]1C	0	nt	-32	nt	nt	1
CCN(CC)CCNc1cc(C)nc2c1C(=O)C(=O)C=C2N1CCCCC1	13	81*	73*	-6	82	-17
COc1ccc(N=Nc2cc(-c3ccccc3)ccc2O)cc1	-18	-2	0	7	-9	-18
CCOC(=O)c1[nH]c(C)c(C(=O)OCC(=O)NC(C)c2ccc(F)cc2)c1C (stereo unspecified)	26	nt	28	1	9	54*
COc1cccc(NC(=O)N[C@H]2CC[C@@H](CC(=O)N3CCCCC3)O[C@H]2CO)c1	nt	nt	4	nt	nt	7
C=CCC[C@H](Cc1ccc(F)cc1)C(=O)OC[C@@H](Cc1c[nH]c2ccccc12)NC(=O)[C@H](CC=C)CC(=O)NCCO	-6	nt	28	-2	13	-2
COc1cccc(/C=C2\SC(=S)N(CCC(=O)NCCc3ccc(O)cc3)C2=O)c1	-7	34	100*	41*	-5	nt
C[C@H](CO)N1C[C@H](C)[C@H](CN(C)C(=O)C2CC2)Oc2cc(C#CC3CCCC3)ccc2S1(=O)=O	nt	nt	nt	nt	nt	12
CCN(CC(=O)Nc1c(F)cccc1F)C(=O)c1ccc(N2CCOCC2)c([N+](=O)[O-])c1	5	7	0	5	-4	6
Clc1ccc2c(NCc3ccccc3)ccnc2c1	5	10	35	32	90*	11
CC1CCc2nc(NC(=O)C3COc4ccccc4O3)sc2C1 (stereo unspecified)	-2	63*	6	40	32	-1
Cc1ccc(S(=O)(=O)N2CCCCC2)cc1NC(=O)Cc1c[nH]c2ccccc12	-5	21	153*	-6	-2	19
